pIC50: −log10 of the molar value.
How the values were obtained:
[1] = tested on: S1; test: Induction of apoptosis in human S1 cells assessed as viable cells at 10 uM incubated for 48 hrs by annexin V/propidium iodide staining based flow cytometry (reference value: 94.1%); type: functional; details: S1, 48 h, read-out: Activity
[2] = tested on: LS180; test: Upregulation of ABCB1 mRNA expression in human LS180 cells at 1 uM by […] relative to control; type: functional
[3] = target: T1, Broad substrate specificity ATP-binding cassette transporter ABCG2 (Homo sapiens, UniProt Q9UNQ0); test: Reversal of human ABCG2-mediated multidrug resistance in HEK293/R482 cells assessed as fold-change in topotecan IC50 at 3 uM after 72 hrs by CCK8 relative to topotecan IC50; type: cell-based
T1 sequence (Q9UNQ0 whole entry): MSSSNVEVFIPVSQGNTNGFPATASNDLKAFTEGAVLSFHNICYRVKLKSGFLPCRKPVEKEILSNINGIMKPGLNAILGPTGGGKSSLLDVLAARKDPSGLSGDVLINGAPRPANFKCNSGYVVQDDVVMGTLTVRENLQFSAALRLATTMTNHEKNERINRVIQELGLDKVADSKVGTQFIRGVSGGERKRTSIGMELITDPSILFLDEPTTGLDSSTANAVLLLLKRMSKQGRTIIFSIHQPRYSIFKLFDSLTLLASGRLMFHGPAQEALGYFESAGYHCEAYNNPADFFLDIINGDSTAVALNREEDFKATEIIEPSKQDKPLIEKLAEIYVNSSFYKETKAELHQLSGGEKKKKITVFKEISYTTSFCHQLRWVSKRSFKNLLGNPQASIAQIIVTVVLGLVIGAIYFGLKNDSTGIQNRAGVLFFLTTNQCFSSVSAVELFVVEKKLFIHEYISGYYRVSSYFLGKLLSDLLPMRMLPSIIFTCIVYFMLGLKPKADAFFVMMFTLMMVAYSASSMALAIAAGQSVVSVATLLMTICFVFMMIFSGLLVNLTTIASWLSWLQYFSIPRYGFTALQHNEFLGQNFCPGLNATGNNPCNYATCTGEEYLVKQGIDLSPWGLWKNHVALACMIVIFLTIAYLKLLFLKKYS
Summary of the method: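 Cells were seeded at 5000/well for 24 h, then given colchicine, etoposide, mitoxantrone or topotecan ± non-toxic modulator (0.5–3.0 μM) for 72 h, with DMSO up to 0.5%. IC50 came from fitted curves (mean ± SD, three experiments). Fold-reversal = IC50 without modulator ÷ IC50 with modulator.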

[4] = tested on: S1; test: Effect on mitoxantrone-induced cytotoxicity against human S1 cells assessed as fold change in mitoxantrone IC50 at 0.5 uM after 72 hrs by MTT assay relative to mitoxantrone IC50; type: functional
Summary of the method: (§1)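 Parental S1 colon and H460 lung cancer cells were exposed for 72 h to a mitoxantrone or topotecan concentration series, with or without modulator at 0.5–3.0 μM, and read by MTT. Fold-reversal is IC50 without modulator divided by IC50 with modulator, taken from dose-response curves of three independent experiments.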

[5] = target: T1, Broad substrate specificity ATP-binding cassette transporter ABCG2; test: Inhibition of human ABCG2-mediated pheophorbide A efflux in HEK293/R482 cells incubated for 1 hr by FACScan flow cytometry; type: cell-based
Summary of the method: (§2)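 Cells held drug-free 7 days. 3 × 10^5 cells were suspended in IMDM with 5% FCS and loaded with pheophorbide A (ex 395/em 670 nm) for 1 h, with or without LCA (20 μM for single-concentration accumulation) or Ko143 3 μM as reference. Read immediately by flow cytometry. Efflux inhibition was run over a concentration range; mean ± SD of three experiments.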

[6] = target: T2, ABCG2 (Homo sapiens, UniProt Q9UNQ0); test: Modulation of ABCG2 (unknown origin) expressed in High Five insect cell vesicle membrane assessed as maximal stimulation of ATPase activity after 20 mins by colorimetric assay relative to baseline; details: membrane vesicles of High Five insect cells expressing ABCG2, read-out: Activity
T2 sequence (Q9UNQ0 whole entry): T1 sequence (Q9UNQ0 whole entry)
Summary of the method: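 Membrane vesicles from ABCG2-expressing High Five cells were incubated with LCA (0–390 μM) at 37 °C for 20 min in 50 mM MES-Tris pH 6.8 with ouabain, DTT, NaN3, EGTA and KCl, ±0.3 mM vanadate. Liberated Pi was read by molybdate/ascorbate colorimetry at 880 nm. Vi-sensitive activity = activity minus activity with vanadate; mean ± SD of three experiments.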

[7] = Cytotoxicity against human NCI-H460/MX20 cells harboring ABCG2 after 72 hrs by MTT assay; type: functional, cell-based; details: NCI-H460/MX20, 72 h
Summary of the method: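 Cells seeded at 5000/well, allowed 24 h, then exposed to a concentration series for 72 h at 37 °C in DMSO vehicle (up to 0.5% v/v). HEK293 lines were read with CCK-8 and cancer lines with MTT. IC50 was taken from fitted dose-response curves over at least three independent experiments. Lines were kept drug-free for 7 days before assay.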

[8] = tested on: HEK293; test: Induction of pheophorbide A accumulation in HEK293 cells at 20 uM incubated for 1 hr by FACScan flow cytometry; type: cell-based; details: human, hek293, 1 h; summary of the method: as §2
[9] = tested on: HEK293; test: Effect on topotecan-induced cytotoxicity against HEK293 cells assessed as fold change in topotecan IC50 at 3 uM after 72 hrs by CCK8 assay relative to topotecan IC50; type: cell-based; details: human, hek293, 72 h
Summary of the method: (§3)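 Reversal assay in parental pcDNA-HEK293 and transfected HEK293 lines (ABCB1 for colchicine, ABCC1 for etoposide, ABCG2 for mitoxantrone/topotecan). Substrate drug series was given with or without nontoxic modulator (0.5, 1.0, 2.0 or 3.0 μM) for 72 h, with a CCK-8 read-out. Fold-reversal is substrate IC50 without modulator divided by IC50 with modulator. Three independent experiments.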

[10] = target: T1, Broad substrate specificity ATP-binding cassette transporter ABCG2; test: Reversal of ABCG2 (unknown origin)-mediated multidrug resistance in human H460-MX20 cells assessed as fold change in topotecan IC50 at 3 uM after 72 hrs by MTT assay relative to topotecan IC50; type: cell-based
Summary of the method: (§4)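 Cells held drug-free 7 days, seeded at 5000 per well for 24 h, then exposed 72 h to mitoxantrone or topotecan dilutions with DMSO (≤0.5%), LCA 0.5–3.0 μM, or Ko143 1.0 μM. Viability was read by MTT. IC50 came from fitted dose-response curves of three independent experiments. Fold-reversal = IC50 without modulator divided by IC50 with modulator.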

[11] = tested on: S1; test: Effect on topotecan-induced cytotoxicity against human S1 cells assessed as fold change in topotecan IC50 at 3 uM after 72 hrs by MTT assay relative to topotecan IC50; type: functional; summary of the method: as §1
[12] = target: T1, Broad substrate specificity ATP-binding cassette transporter ABCG2; test: Reversal of ABCG2 (unknown origin)-mediated multidrug resistance in human H460-MX20 cells assessed as fold change in mitoxantrone IC50 at 2 uM after 72 hrs by MTT assay relative to mitoxantrone IC50; type: cell-based; summary of the method: as §4
[13] = target: T1, Broad substrate specificity ATP-binding cassette transporter ABCG2; test: Inhibition of ABCG2 (unknown origin)-mediated pheophorbide A efflux in H460-MX20 cells incubated for 1 hr by FACScan flow cytometry; type: cell-based; summary of the method: as §2
[14] = tested on: S1; test: Effect on topotecan-induced cytotoxicity against human S1 cells assessed as fold change in topotecan IC50 at 0.5 uM after 72 hrs by MTT assay relative to topotecan IC50; type: functional; summary of the method: as §1
[15] = tested on: HEK293; test: Effect on etoposide-induced cytotoxicity against HEK293 cells assessed as fold change in etoposide IC50 at 3 uM after 72 hrs by CCK8 assay relative to etoposide IC50; type: cell-based; details: human, hek293, 72 h; summary of the method: as §3

SMILES: C=CC(C)(C)c1cc(/C=C/C(=O)c2ccc(O)cc2)c(OC)cc1O [LICOAGROCHACONE A]
- viability at 10 µM [1]: 95.4%
- fold change (FC) [2]: 2 - 6
- fold change (FC) [3]: 4.7
- fold change (FC) [4]: 1.1
- inhibition (INH) [5]: Dose-dependent effect
- Emax at 20 min [6]: 150%
- pIC50 [7]: 4.30 to 5.00
- Activity [8]: Non-Toxic
- fold change (FC) [9]: 1
- fold change (FC) [10]: 10.1
- fold change (FC) [11]: 0.9
- fold change (FC) [12]: 15.5
- inhibition (INH) [13]: Dose-dependent effect
- fold change (FC) [14]: 0.9
- fold change (FC) [15]: 0.8
